Assay results published in ChEMBL document CHEMBL3217692, “Synthesis and cytotoxicity evaluation of novel pyrido[3,4-d]pyrimidine derivatives as potential anticancer agents” (2012).

Legend:
Type in all cases: functional
SNB-75 = test: Cytotoxicity against human SNB75 cells assessed as cell growth at 10 uM after 48 hrs by sulforhodamine B assay relative to control; settings: SNB-75, 48 h, read-out: Activity
How it was run: (§1)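 Adherent cells were grown in RPMI 1640 with 5% FBS and 2 mM L-glutamine, seeded at 5000–40 000 cells/well by doubling time, and held 24 h at 37 °C, 5% CO2 before drug. Time-zero plates were TCA-fixed. Compound in DMSO, single dose 10 μM, 48 h. Cells were fixed with cold TCA (final 10%, 60 min, 4 °C) and stained with 0.4% SRB. Bound dye was dissolved in 10 mM Tris base and read at 515 nm. Percent growth was derived from time-zero, control and treated absorbances.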

PC-3 = test: Cytotoxicity against human PC3 cells assessed as cell growth at 10 uM after 48 hrs by sulforhodamine B assay relative to control; settings: PC-3, 48 h, read-out: Activity; how it was run: as §1
KM12 = test: Cytotoxicity against human KM12 cells assessed as cell growth at 10 uM after 48 hrs by sulforhodamine B assay relative to control; settings: KM12, 48 h, read-out: Activity; how it was run: as §1
SNB-19 = test: Cytotoxicity against human SNB19 cells assessed as cell growth at 10 uM after 48 hrs by sulforhodamine B assay relative to control; settings: SNB-19, 48 h, read-out: Activity; how it was run: as §1
T47D = test: Cytotoxicity against human T47D cells assessed as cell growth at 10 uM after 48 hrs by sulforhodamine B assay relative to control; settings: read-out: Activity; how it was run: as §1
A549 = test: Cytotoxicity against human A549 cells assessed as cell growth at 10 uM after 48 hrs by sulforhodamine B assay relative to control; settings: A549, 48 h, read-out: Activity; how it was run: as §1
SF-539 = test: Cytotoxicity against human SF539 cells assessed as cell growth at 10 uM after 48 hrs by sulforhodamine B assay relative to control; settings: SF-539, 48 h, read-out: Activity; how it was run: as §1
MCF7 = test: Cytotoxicity against human MCF7 cells assessed as cell growth at 10 uM after 48 hrs by sulforhodamine B assay relative to control; settings: MCF7, 48 h, read-out: Activity; how it was run: as §1
[1] = Cytotoxicity against human UO31 cells assessed as cell growth at 10 uM after 48 hrs by sulforhodamine B assay relative to control; settings: UO-31, 48 h, read-out: Activity
How it was run: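 NCI-60 single-dose screen. Cells were grown in RPMI 1640 with 5% FBS and 2 mM L-glutamine, seeded at 5000–40 000 cells/well according to doubling time, and pre-incubated 24 h at 37 °C, 5% CO2. Time-zero plates were TCA-fixed at dosing. Compound in DMSO was given at 10 μM for 48 h. Cells were then fixed in cold TCA, stained with 0.4% SRB, solubilised in 10 mM Tris base and read at 515 nm. Growth % was calculated from time-zero, control and treated absorbances.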

NCI-H522 = test: Cytotoxicity against human NCI-H522 cells assessed as cell growth at 10 uM after 48 hrs by sulforhodamine B assay relative to control; settings: NCI-H522, 48 h, read-out: Activity; how it was run: as §1
[2] = Cytotoxicity against human NCI-ADR-RES cells assessed as cell growth at 10 uM after 48 hrs by sulforhodamine B assay relative to control; settings: read-out: Activity; how it was run: as §1
Malme-3M = test: Cytotoxicity against human MALME-3M cells assessed as cell growth at 10 uM after 48 hrs by sulforhodamine B assay relative to control; settings: read-out: Activity; how it was run: as §1
SK-MEL-2 = test: Cytotoxicity against human SK-MEL-2 cells assessed as cell growth at 10 uM after 48 hrs by sulforhodamine B assay relative to control; settings: SK-MEL-2, 48 h, read-out: Activity; how it was run: as §1
SK-OV-3 = test: Cytotoxicity against human SKOV3 cells assessed as cell growth at 10 uM after 48 hrs by sulforhodamine B assay relative to control; settings: SK-OV-3, 48 h, read-out: Activity; how it was run: as §1
NCI-H23 = test: Cytotoxicity against human NCI-H23 cells assessed as cell growth at 10 uM after 48 hrs by sulforhodamine B assay relative to control; settings: NCI-H23, 48 h, read-out: Activity; how it was run: as §1
SW-620 = test: Cytotoxicity against human SW620 cells assessed as cell growth at 10 uM after 48 hrs by sulforhodamine B assay relative to control; settings: SW-620, 48 h, read-out: Activity; how it was run: as §1
[3] = Cytotoxicity against human OVCAR8 cells assessed as cell growth at 10 uM after 48 hrs by sulforhodamine B assay relative to control; settings: OVCAR-8, 48 h, read-out: Activity; how it was run: as §1
K562 = test: Cytotoxicity against human K562 cells assessed as cell growth at 10 uM after 48 hrs by sulforhodamine B assay relative to control; settings: K562, 48 h, read-out: Activity
How it was run: (§2)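 Suspension lines were cultured in RPMI 1640 with 5% FBS and 2 mM L-glutamine, plated at 5000–40 000 cells/well and preincubated 24 h (37 °C, 5% CO2). Compound in DMSO was given at a single 10 μM dose for 48 h. Settled cells were fixed with 80% TCA (final 16%), then stained with SRB and read at 515 nm. Growth percentage was taken relative to time-zero and untreated control absorbances.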

ACHN = test: Cytotoxicity against human ACHN cells assessed as cell growth at 10 uM after 48 hrs by sulforhodamine B assay relative to control; settings: read-out: Activity; how it was run: as §1
NCI-H226 = test: Cytotoxicity against human NCI-H226 cells assessed as cell growth at 10 uM after 48 hrs by sulforhodamine B assay relative to control; settings: NCI-H226, 48 h, read-out: Activity; how it was run: as §1
MDA-MB-231 = test: Cytotoxicity against human MDA-MB-231 cells assessed as cell growth at 10 uM after 48 hrs by sulforhodamine B assay relative to control; settings: MDA-MB-231, 48 h, read-out: Activity; how it was run: as §1
SF-295 = test: Cytotoxicity against human SF295 cells assessed as cell growth at 10 uM after 48 hrs by sulforhodamine B assay relative to control; settings: SF-295, 48 h, read-out: Activity; how it was run: as §1
HOP-62 = test: Cytotoxicity against human HOP62 cells assessed as cell growth at 10 uM after 48 hrs by sulforhodamine B assay relative to control; settings: HOP-62, 48 h, read-out: Activity; how it was run: as §1
LOX IMVI = test: Cytotoxicity against human LOXIMVI cells assessed as cell growth at 10 uM after 48 hrs by sulforhodamine B assay relative to control; settings: read-out: Activity; how it was run: as §1
HT-29 = test: Cytotoxicity against human HT-29 cells assessed as cell growth at 10 uM after 48 hrs by sulforhodamine B assay relative to control; settings: HT-29, 48 h, read-out: Activity; how it was run: as §1
RPMI-8226 = test: Cytotoxicity against human RPMI8226 cells assessed as cell growth at 10 uM after 48 hrs by sulforhodamine B assay relative to control; settings: RPMI-8226, 48 h, read-out: Activity; how it was run: as §2
HCT-116 = test: Cytotoxicity against human HCT116 cells assessed as cell growth at 10 uM after 48 hrs by sulforhodamine B assay relative to control; settings: HCT-116, 48 h, read-out: Activity; how it was run: as §1
SK-MEL-5 = test: Cytotoxicity against human SK-MEL-5 cells assessed as cell growth at 10 uM after 48 hrs by sulforhodamine B assay relative to control; settings: SK-MEL-5, 48 h, read-out: Activity; how it was run: as §1

In the case of `COc1nccc2c(-c3cccc(F)c3)nc(N)nc12`, the growth at 10 µM (SNB-75) is reported as 91.1%, the growth at 10 µM (PC-3) is reported as 93% and the growth at 10 µM (KM12) is reported as 104%. For the same compound, the growth at 10 µM (SNB-19) was 107%, the growth at 10 µM (T47D) was 93.5% and the growth at 10 µM (A549) was 94.7%. It also gave a growth at 10 µM (SF-539) of 97.2%, a growth at 10 µM (MCF7) of 39.2% and a growth at 10 µM [1] of 109%. For the same compound, the growth at 10 µM (NCI-H522) was 78.6%, the growth at 10 µM [2] was 110% and the growth at 10 µM (Malme-3M) was 115%. It also gave a growth at 10 µM (SK-MEL-2) of 89.5%, a growth at 10 µM (SK-OV-3) of 105% and a growth at 10 µM (NCI-H23) of 104%. The growth at 10 µM (SW-620) was 112%, the growth at 10 µM [3] was 85.6% and the growth at 10 µM (K562) was 95.2%. For the same compound, the growth at 10 µM (ACHN) was 99.7%, the growth at 10 µM (NCI-H226) was 98.2% and the growth at 10 µM (MDA-MB-231) was 107%. The growth at 10 µM (SF-295) was 97.5%, the growth at 10 µM (HOP-62) was 104% and the growth at 10 µM (LOX IMVI) was 101%. It also gave a growth at 10 µM (HT-29) of 96.4%, a growth at 10 µM (RPMI-8226) of 107% and a growth at 10 µM (HCT-116) of 104%. The growth at 10 µM (SK-MEL-5) was 108%.
